According to the M2OR odorant receptor database:
Residue numbers refer to the chain shown, from its start.

How the values were obtained:
Settings in all cases: stereoisomer not certain
[1] = target: T1, OR6S1 (Homo sapiens) (UniProt Q8NH40)
T1 sequence (whole entry): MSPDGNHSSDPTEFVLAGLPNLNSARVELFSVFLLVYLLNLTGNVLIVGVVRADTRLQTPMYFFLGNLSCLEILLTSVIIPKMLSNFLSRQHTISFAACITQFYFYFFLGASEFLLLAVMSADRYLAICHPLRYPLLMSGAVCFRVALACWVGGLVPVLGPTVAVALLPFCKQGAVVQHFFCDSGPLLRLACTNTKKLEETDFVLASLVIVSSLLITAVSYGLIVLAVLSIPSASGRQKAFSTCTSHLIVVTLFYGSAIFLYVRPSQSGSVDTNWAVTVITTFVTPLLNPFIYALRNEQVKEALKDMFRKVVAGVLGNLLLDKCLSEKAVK
How it was run: (§1)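 Each entry records the cell line, G-protein, co-transfected protein and tags used. Methods varied with the source, often transient luciferase assays in mammalian cell lines. A receptor–molecule pair is called responsive (active) if the original authors judged its signal statistically different from baseline and non-responsive (inactive) otherwise.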

[2] = target: T2, OR6T1 (Homo sapiens) (UniProt Q8NGN1)
T2 sequence (whole entry): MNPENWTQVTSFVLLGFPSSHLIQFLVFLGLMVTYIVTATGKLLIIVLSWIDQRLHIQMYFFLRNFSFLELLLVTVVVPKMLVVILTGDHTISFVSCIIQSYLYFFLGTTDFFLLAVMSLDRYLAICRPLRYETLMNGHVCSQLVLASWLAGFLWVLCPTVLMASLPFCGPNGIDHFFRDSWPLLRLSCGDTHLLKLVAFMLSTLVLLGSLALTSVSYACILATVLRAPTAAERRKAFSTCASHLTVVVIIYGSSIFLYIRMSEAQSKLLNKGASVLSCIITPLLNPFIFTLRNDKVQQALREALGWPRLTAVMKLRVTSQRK
How it was run: as §1

[3] = target: T3, OR6V1 (Homo sapiens) (UniProt Q8N148)
T3 sequence (whole entry): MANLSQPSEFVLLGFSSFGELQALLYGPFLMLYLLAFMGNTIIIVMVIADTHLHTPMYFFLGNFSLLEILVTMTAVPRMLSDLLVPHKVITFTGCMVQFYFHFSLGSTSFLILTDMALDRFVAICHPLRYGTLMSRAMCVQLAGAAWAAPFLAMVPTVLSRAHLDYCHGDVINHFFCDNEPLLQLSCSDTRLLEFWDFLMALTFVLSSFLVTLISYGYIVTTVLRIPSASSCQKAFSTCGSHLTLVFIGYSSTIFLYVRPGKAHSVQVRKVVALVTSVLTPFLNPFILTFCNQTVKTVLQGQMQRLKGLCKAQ
How it was run: as §1

[4] = target: T4, OR6X1 (Homo sapiens) (UniProt Q8NH79)
T4 sequence (whole entry): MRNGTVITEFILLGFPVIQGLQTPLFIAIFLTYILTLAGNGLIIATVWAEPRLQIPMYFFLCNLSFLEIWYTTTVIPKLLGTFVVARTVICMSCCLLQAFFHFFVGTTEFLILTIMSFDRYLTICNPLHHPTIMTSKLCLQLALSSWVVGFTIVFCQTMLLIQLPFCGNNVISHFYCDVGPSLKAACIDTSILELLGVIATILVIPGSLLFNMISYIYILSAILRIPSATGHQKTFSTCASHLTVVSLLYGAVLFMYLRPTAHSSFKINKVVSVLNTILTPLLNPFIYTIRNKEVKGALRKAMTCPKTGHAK
How it was run: as §1

[5] = target: T5, OR6Y1 (Homo sapiens) (UniProt Q8NGX8)
T5 sequence (whole entry): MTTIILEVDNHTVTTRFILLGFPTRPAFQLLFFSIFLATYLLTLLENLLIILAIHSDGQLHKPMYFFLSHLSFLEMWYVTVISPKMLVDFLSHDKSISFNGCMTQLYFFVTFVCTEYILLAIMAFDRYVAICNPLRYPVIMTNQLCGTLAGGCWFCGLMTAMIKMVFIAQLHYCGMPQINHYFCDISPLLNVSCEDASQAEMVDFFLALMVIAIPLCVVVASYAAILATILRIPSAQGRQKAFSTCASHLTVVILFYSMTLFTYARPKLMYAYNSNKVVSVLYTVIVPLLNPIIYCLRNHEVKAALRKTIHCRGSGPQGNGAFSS
How it was run: as §1

[6] = target: T6, OR7A10 (Homo sapiens) (UniProt O76100)
T6 sequence (whole entry): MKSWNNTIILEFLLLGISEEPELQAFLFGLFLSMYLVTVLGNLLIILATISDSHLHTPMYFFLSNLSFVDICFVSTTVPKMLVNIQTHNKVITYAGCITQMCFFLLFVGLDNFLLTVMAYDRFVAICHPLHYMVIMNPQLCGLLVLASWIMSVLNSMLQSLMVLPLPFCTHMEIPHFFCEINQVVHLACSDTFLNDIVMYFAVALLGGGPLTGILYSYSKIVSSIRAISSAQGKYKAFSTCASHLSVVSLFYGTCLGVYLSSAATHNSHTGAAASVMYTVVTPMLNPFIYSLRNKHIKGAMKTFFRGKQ
How it was run: as §1

[7] = target: T7, OR7A17 (Homo sapiens) (UniProt O14581)
T7 sequence (whole entry): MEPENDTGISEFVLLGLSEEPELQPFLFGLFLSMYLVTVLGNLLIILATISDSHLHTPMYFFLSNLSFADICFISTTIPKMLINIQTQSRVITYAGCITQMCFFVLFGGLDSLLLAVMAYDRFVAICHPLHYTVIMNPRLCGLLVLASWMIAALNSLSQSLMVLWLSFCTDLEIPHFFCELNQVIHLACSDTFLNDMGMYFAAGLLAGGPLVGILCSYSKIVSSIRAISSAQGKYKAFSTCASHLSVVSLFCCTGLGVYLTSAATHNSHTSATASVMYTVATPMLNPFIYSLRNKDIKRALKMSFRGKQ
How it was run: as §1

[8] = target: T8, OR7A5 (Homo sapiens) (UniProt Q15622)
T8 sequence (whole entry): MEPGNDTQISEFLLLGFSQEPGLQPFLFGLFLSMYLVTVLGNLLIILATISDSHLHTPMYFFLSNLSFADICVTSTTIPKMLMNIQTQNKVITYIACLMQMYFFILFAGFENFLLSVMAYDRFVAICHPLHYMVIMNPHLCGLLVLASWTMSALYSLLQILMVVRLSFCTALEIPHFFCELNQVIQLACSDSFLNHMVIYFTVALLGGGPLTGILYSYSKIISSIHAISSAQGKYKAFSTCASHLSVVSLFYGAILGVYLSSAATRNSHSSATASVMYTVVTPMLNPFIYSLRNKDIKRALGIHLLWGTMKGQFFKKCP
How it was run: as §1

[9] = tested on: T9, OR6S1 T42I V156I
T9 sequence (whole entry): T1 sequence (whole entry) with T42I, V156I
How it was run: as §1

[10] = tested on: T10, OR6T1 N2D
T10 sequence (whole entry): T2 sequence (whole entry) with N2D
How it was run: as §1

Measured: odorant receptor agonist call

CC1CCCCCCCCCCCCC(=O)C1 (stereo unspecified)
not listed: [9] | [10]
inactive: all other assays above

Cc1cnc(C)c(C)n1
inactive: all assays above

CCCC(S)CCOC(C)=O (stereo unspecified)
inactive: all assays above

CCCCCCC=CCCC=O
inactive: all assays above

CCC(S)C(C)CO (stereo unspecified)
not listed: [9] | [10]
inactive: all other assays above

CC1=C(O)C(=O)OC1C (stereo unspecified)
inactive: all assays above

CCCCCC(=O)C(C)C(C)=O (stereo unspecified)
not listed: [9] | [10]
inactive: all other assays above

CC1=C(O)C(=O)C(C)O1 (stereo unspecified)
inactive: all assays above

CCCCC(S)C(C)CO (stereo unspecified)
active: [8]
not listed: [9] | [10]
inactive: all other assays above

CCC1OC(=O)C(O)=C1C (stereo unspecified)
inactive: all assays above

CC(CO)CS (stereo unspecified)
not listed: [9] | [10]
inactive: all other assays above

CCCCCC(S)C(C)CO (stereo unspecified)
not listed: [9] | [10]
inactive: all other assays above

CC(=O)c1c(C)c([N+](=O)[O-])c(C(C)(C)C)c([N+](=O)[O-])c1C
not listed: [9] | [10]
inactive: all other assays above

CC1=NC(C)C(C)S1 (stereo unspecified)
inactive: all assays above

CCC1OC(C)=C(O)C1=O (stereo unspecified)
inactive: all assays above
